Screening results from PubChem.
Rows were chosen to be rich in hits. Some 0.79% of all compounds tested hit in one or more screens of this group.
mIAP act: increases mouse intestinal alkaline phosphatase activity; 330,000 compounds, 0.24% hits; muIAP, CDP-Star luminescence, 30 min; active compounds read high; 1 = vehicle-only enzyme signal, 0 = enzyme-free wells; activation factor at 10 µM;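 active = activation factor of at least 2 at 20 µM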
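System: Mouse IAP enzyme | Also added: CDP-Star substrate | Dosing: Compounds dispensed in DMSO | Schedule: 30 min enzyme-substrate-compound incubation at room temperature | Technique: Chemiluminescence readout | Control set: DMSO-only wells and no-enzyme negative control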
mIAP block: blocks mouse intestinal alkaline phosphatase; purified mouse IAP, CDP-Star luminescence, 30 min; inhibition, % at 10 µM; 330,000 compounds, 0.2% hits; AID 2806;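 active = inhibition of at least 40% at 10 µM in the primary screen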;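 also: plate controls were DMSO with enzyme for no effect and no enzyme wells for full effect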
bIAP inh: blocks bovine intestinal alkaline phosphatase activity. purified bovine IAP, CDP-star luminescence, 30 min. inhibition, % at 20 µM. 190,000 tested, under 10 active;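 active = over 50% inhibition of intestinal alkaline phosphatase at 20 µM in the single-dose screen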
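System: Purified bovine intestinal alkaline phosphatase (IAP) enzyme | Input: IAP diluted 1/65,000,000 in the well | Also added: CDP-star chemiluminescent phosphatase substrate, 30 µM final | Dosing: 20 µM single dose | Times: Enzyme reaction for 30 min at room temperature | Detection: Luminescence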
bIAP act: increases bovine intestinal alkaline phosphatase activity. 200,000 compounds, 0.17% hits. purified bovine IAP, CDP-star luminescence, 30 min; active compounds read high; fold of DMSO-control signal, blank-subtracted. activation factor at 20 µM;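 active = activation factor of 2 or more at 20 µM, a signal rise over negative controls twice the positive control's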
hIAP block: human IAP inhibition. P09923. inhibition, % at 10 µM. 330,000 compounds, 0.12% hits. purified IAP, CDP-Star luminescence, 30 min;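 active = inhibition reaching a set limit with compound at 10 µM in the primary screen, cut at about 35% in these data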;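 also: plate controls were DMSO wells with enzyme for no effect and no-enzyme buffer wells for full effect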
Target sequence (P09923 whole entry, looked up): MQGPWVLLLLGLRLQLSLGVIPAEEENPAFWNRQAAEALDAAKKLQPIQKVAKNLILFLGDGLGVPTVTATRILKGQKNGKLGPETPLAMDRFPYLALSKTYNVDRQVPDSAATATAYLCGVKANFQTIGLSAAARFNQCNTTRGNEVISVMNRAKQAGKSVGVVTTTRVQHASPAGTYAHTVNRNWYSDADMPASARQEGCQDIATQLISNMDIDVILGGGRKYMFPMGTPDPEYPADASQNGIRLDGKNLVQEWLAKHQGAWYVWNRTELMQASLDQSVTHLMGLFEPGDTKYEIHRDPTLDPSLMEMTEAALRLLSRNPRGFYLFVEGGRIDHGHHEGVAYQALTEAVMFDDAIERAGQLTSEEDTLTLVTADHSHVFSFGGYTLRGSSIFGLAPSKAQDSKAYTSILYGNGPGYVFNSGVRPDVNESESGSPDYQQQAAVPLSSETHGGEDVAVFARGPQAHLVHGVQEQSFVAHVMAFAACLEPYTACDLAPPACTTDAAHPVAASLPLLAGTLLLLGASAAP
hIAP act: human IAP activation | P09923 | purified human IAP, CDP-Star luminescence, 30 min; active compounds read high; 1 = vehicle-only enzyme, 0 = enzyme-free background | activation factor at 10 µM | 330,000 compounds, 0.16% hits;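 active = activation factor of the enzyme at least 2-fold when tested at 20 µM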
* marks the source's active call; other numbers are inactive results; i = inactive; . = no result shown.

SMILES	mIAP act	mIAP block	bIAP inh	bIAP act	hIAP block	hIAP act
O=C(NCc1cccc2ccccc12)Nc1ccccc1	2*	-100	6	0.9	-13	1.1
CC(C)c1ccc(OCC(=O)NNC(=S)NC(=O)C2CC2)cc1	0.87	13	.	.	4	0.96
CC1=C(C(=O)OCc2ccccc2)C(c2ccc(Cl)cc2)NC(=O)N1CCCC(=O)O (stereo unspecified)	1.1	-7	.	.	5	0.95
COc1ccccc1NC(=S)NCCC(c1ccccc1)c1ccccc1	2.1*	-108	2	1	-6	1.1
CCS(=O)(=O)N1Cc2ccccc2CC1C(=O)N(C)Cc1ccc(OC)c(F)c1 (stereo unspecified)	0.99	1	.	.	2	0.98
Cc1ccc(NC(=O)COc2ccccc2CNC(C)(C)CC(C)(C)C)cc1	1.6	-58	i	30*	11	0.89
O=C(Nc1ccccc1C(=O)NCc1cccnc1)c1ccc(Cl)cc1Cl	1.1	-15	20	0.8	16	0.84
CC(C)(C)OC(=O)C[C@@H]1C/C=C\C[C@@H](CC(=O)N(CCO)Cc2ccccc2)C(=O)N2CCC[C@@H]2COC1=O	0.93	7	.	.	10	0.9
CC(NC(=O)NC1CCCCC1)C(c1cccs1)N1CCN(Cc2ccccc2)CC1 (stereo unspecified)	1.6	-63	-240	3.4*	11	0.89
CC(O)c1nc2ccccc2n1C/C=C/c1ccccc1 (stereo unspecified)	0.94	6	-1	1	-8	1.1
FC(F)Oc1ccc(NC(=S)NCc2ccccc2)cc1Cl	2.2*	-124	19	0.8	-19	1.2
Cn1c(=O)[nH]c(=O)c2c1nc(N1CCCCCC1)n2CCCSc1nc2ccccc2o1	1.1	-9	i	6.8*	-1	1
COc1ccc(CCNC(=O)c2cc(-c3ccc(Cl)c(Cl)c3)oc2C)cc1	3.4*	-243	-9	1.1	7	0.93
O=C1c2ccccc2C(=O)C1c1ccc(O)cc1	0.92	8	9	0.9	-30	1.3
O=C(NC1CCN(Cc2ccc(Cl)cc2)CC1)c1cn(-c2ccccc2)nc1-c1cccnc1	2.3*	-127	.	.	3	0.97
CC(=O)Nc1cccc(N(C)S(C)(=O)=O)c1	1.1	-6	8	0.9	-16	1.2
O=C(Nc1cccc2cccnc12)c1ccc2c(c1)OCCO2	1	-1	26	0.7	-13	1.1
COc1cc(CN2CC(=O)N(c3cc(Cl)ccc3C)C2=S)cc(OC)c1OC	1	0	.	.	13	0.87
COc1ccc(NC(=S)NNC(=O)CCn2cc([N+](=O)[O-])cn2)cc1	0.94	6	-31	1.3	-106	2.1*
Cn1cc(CN2CCC(n3nccc3NC(=O)CCc3ccccc3)CC2)cn1	1	-4	.	.	-13	1.1
COc1ccc(OC)c(NC(=S)NCCCN2CCOCC2)c1	1.1	-9	-140	2.4*	1	0.99
Cc1cc(C)c(NC(=S)NC(NC(=O)c2ccccc2)C(Cl)(Cl)Cl)c(C)c1 (stereo unspecified)	2.5*	-152	8	0.9	1	0.99
COc1ccccc1[C@H]1C(c2ccc(F)cc2)=NN(c2ccccc2)[C@@H]1CO	1.6	-56	.	.	.	.
FC(F)Sc1ccc(NC(=S)NC2CCCCC2)cc1	2.2*	-123	26	0.7	-11	1.1
O=C(NC1CC2CCCC(C1)N2C1CC1)NC12CC3CC(CC(C3)C1)C2 (stereo unspecified)	.	.	-214	3.1*	.	.
SMILES	mIAP act	mIAP block	bIAP inh	bIAP act	hIAP block	hIAP act
OC[C@@H]1[C@@H](c2ccc(Cl)cc2)C(c2ccc(F)cc2)=NN1c1ccccc1	2*	-102	.	.	.	.
Cc1ccc(-n2cnc3cc(NCc4cccs4)ccc32)cc1	0.98	2	i	22*	-3	1
COc1cccc(NC(=O)C2CC2(c2cccc(OC)c2)c2cccc(OC)c2)c1 (stereo unspecified)	2.2*	-123	23	0.8	6	0.94
O=C(CNc1cccc2ccccc12)N/N=C/c1ccc(C(=O)O)cc1	0.8	20	13	0.9	10	0.9
CCOc1ccc(N(CC(=O)NC2CCCCC2)C(=O)CCCC(=O)Nc2ccccn2)cc1	0.93	7	.	.	3	0.97
Cc1ccccc1OCC(=O)OCC(=O)c1c[nH]c2ccccc12	1.1	-7	.	.	-9	1.1
COc1ccccc1NC(=O)CSc1nnc(CCC(=O)Nc2ccccc2F)n1C	0.97	3	.	.	12	0.89
Cc1ccc(C)n1-c1ccc(C(=O)NN)s1	1.1	-13	-110	2.1*	-21	1.2
CCCCC(CC)CNC(=O)C(Cc1ccccc1)NS(=O)(=O)c1ccc2c(c1)CCC(=O)N2 (stereo unspecified)	2.2*	-120	16	0.8	-15	1.2
CCOC(=O)N1CCN(C(=O)CN(C)S(=O)(=O)c2ccc(Cl)cc2)CC1	1.1	-6	.	.	-15	1.1
CC(C)(C)c1ccc(NC(=O)Nc2ccc(F)cc2)cc1	2.2*	-119	1	1	0	1
CCn1c(=O)c2sccc2n(Cc2cc(C(=O)OC)ccc2OC)c1=O	0.96	4	.	.	2	0.98
COc1cc2nc(SCC(=O)NCCc3ccccc3)n(Cc3ccco3)c(=O)c2cc1OC	0.88	12	-96	2*	4	0.96
CCOC(=O)N1CCN(C(=O)COC(=O)CNC(=O)c2ccc(OCC)c(OCC)c2)CC1	1	-1	.	.	-8	1.1
Oc1ccc(CCNc2ncnc3ccc(Cl)cc23)cc1	1.1	-8	.	.	4	0.96
Cc1ccc(C(=O)NC(NC(=O)c2ccc(C)cc2)C(Cl)Cl)cc1	3.4*	-238	29	0.7	-16	1.2
Cc1ccc(C(=O)COC(=O)CCC(=O)NC2CCCCC2)cc1C	1	-1	21	0.8	-13	1.1
CC(=O)c1cccc(CN2CCC(n3nccc3NC(=O)CCCc3ccccc3)CC2)c1	1.1	-10	.	.	-23	1.2
CCCOC(=O)c1ccc(Oc2cn[nH]c2-c2ccc(OCC(=O)NN)cc2O)cc1	1.1	-5	.	.	-97	2
O=C(Nc1ccc(Br)cc1)Nc1ccccc1Cl	2*	-100	.	.	-9	1.1
O=C(Nc1cccc(C(=O)O)c1)/C(=C\c1ccccc1)NC(=O)c1ccccc1	0.99	1	4	1	-4	1
C[C@H](CO)N1C[C@H](C)[C@@H](CN(C)S(=O)(=O)c2ccccc2)Oc2ccc(NC(=O)C3CC3)cc2C1=O	1	-3	.	.	-32	1.3
CCCOc1ccc(CNC(=S)NCc2ccc(OC(C)C)cc2)cc1	4.2*	-315	-2	1	-22	1.2
COc1cccc(NC(=O)Nc2cc(Cl)ccc2C)c1	2.2*	-123	-16	1.2	16	0.84
Cc1ccc(C)c(NC(=O)CCC(=O)N/N=C/c2ccc[nH]2)c1	0.64	36	8	0.9	9	0.91
C[C@H](CO)N1C[C@H](C)[C@H](CN(C)S(=O)(=O)c2cn(C)cn2)Oc2ccc(NC(=O)Nc3ccc(C(F)(F)F)cc3)cc2CC1=O	2.7*	-169	.	.	-8	1.1
